Sampled rows, rich in hits. Any-hit rate of the full collection: about 3.5%.
PREPL inhibitor – inhibitors of human prolyl oligopeptidase-like enzyme PREPL. Q4J6C6. recombinant PREPL, fluorescence polarization activity-based probe. inhibition, % at 5.96 µM. 0.68% of 320,000 active. AID 2751; in the data active = inhibition above about 43%;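 note: 0% = enzyme with DMSO and 100% = wells lacking enzyme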
PAFAH1B3 inh – inhibitors of human PAFAH1B3; inhibition, % at 3.39 µM; AID 492972; 0.28% of 340,000 active; recombinant PAFAH1B3, FP-rhodamine probe, fluorescence polarization;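 active = inhibition above the screen-wide average of all tested compounds plus 3 SD, cut at about 25% in these data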;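 note: 0% = enzyme with DMSO only and 100% = wells lacking PAFAH1B3 protein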
Target sequence (Q15102 whole entry, looked up): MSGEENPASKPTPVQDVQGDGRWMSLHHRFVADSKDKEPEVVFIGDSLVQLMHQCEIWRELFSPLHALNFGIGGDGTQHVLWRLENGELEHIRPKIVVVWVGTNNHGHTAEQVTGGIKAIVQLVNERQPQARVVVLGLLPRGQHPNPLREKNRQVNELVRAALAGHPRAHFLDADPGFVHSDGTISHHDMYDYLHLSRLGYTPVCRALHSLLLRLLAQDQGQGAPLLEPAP
pPAFAH inh – pPAFAH (human) enzyme inhibition; Q13093; recombinant pPAFAH, FP-rhodamine probe fluorescence polarization; inhibition, % at 3.39 µM; 1.5% of 330,000 active;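 active = inhibition above the mean inhibition across the screen plus 3 SD, cut at about 25% in these data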;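 note: inhibitors block binding of the rhodamine activity-based probe so polarization drops; 0% = enzyme with DMSO and 100% = wells lacking pPAFAH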
PAFAH1B2 inh – PAFAH1B2 (human) inhibition. 1.2% of 340,000 active. recombinant PAFAH1B2, FP-rhodamine activity probe, fluorescence polarization. inhibition, % at 3.39 µM. P68402;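 active = inhibition above the mean of all tested compounds plus 3 SD, cut at about 24% in these data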;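 note: 0% = enzyme with DMSO and 100% = wells lacking PAFAH1B2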
Target sequence (P68402 whole entry, looked up): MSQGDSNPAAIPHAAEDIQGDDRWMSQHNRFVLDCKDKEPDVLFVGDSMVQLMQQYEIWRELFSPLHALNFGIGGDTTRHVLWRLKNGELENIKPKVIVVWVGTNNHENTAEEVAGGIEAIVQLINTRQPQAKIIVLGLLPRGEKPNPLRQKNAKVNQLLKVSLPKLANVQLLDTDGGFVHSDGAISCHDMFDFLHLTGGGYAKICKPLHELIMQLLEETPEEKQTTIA
Apaf-1 inh – blocks human Apaf-1 apoptosome activity; O14727; reconstituted apoptosome caspase-3 activity, DEVD-Rh110 fluorescence; inhibition, % at 20 µM; 0.71% of 330,000 active; AID 489030; active = inhibition of at least 40% at 20 µM;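 note: plate controls were DMSO wells for no effect and DEVD-CHO caspase inhibitor wells for full effect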
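Medium: Hepes buffer, pH 7.5 / System: biochemical Apaf-1 apoptosome reconstitution / Measured by: Rh110 fluorescence, excitation 480 nm, emission 540 nm / Times: compound with Apaf-1, dATP, procaspase-3 30 min, then 50 min reaction, room temperature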
PAFAH2 inh – inhibitors of human PAFAH2. Q99487. recombinant PAFAH2, FP-rhodamine activity probe, fluorescence polarization. inhibition, % at 3.39 µM. 0.99% of 340,000 active;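 active = inhibition above the mean over all tested compounds plus 3 SD, cut at about 30% in these data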;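 note: inhibitors block probe labeling of enzyme so polarization drops; 0% = enzyme with DMSO and 100% = wells lacking PAFAH2 protein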
* marks the source's active call; other numbers are inactive results; / = no result given.

SMILES	PREPL inhibitor	PAFAH1B3 inh	pPAFAH inh	PAFAH1B2 inh	Apaf-1 inh	PAFAH2 inh
O=C(c1ccc(F)cc1)[C@@H]1[C@@H](C(=O)c2ccccc2)[C@@]2(C(=O)Nc3ccccc32)[C@H]2c3ccccc3C=CN12	8.2	/	0.3	/	72.9*	/
Cc1ccc(NC(=O)C2C3CCC(O3)C2C(=O)O)c(Br)c1 (centres undefined)	-2.5	6.1	-0.6	1.3	-2.8	-1.7
C#CCOCCOCCOCCNc1nc(N2CCN(C(=O)CCCCCCCCCCNC(=O)[C@H](CCCCN)n3cc(C[C@@H](C)CC)nn3)CC2)nc(N2CCN(C(=O)CCCCCCCCCCNC(=O)[C@H](CCCN=C(N)N)n3cc(C[C@@H](C)CC)nn3)CC2)n1	66.2*	-2.4	2.2	-5.3	54.9*	-6.9
O=S(=O)(NOCc1ccc(Cl)cc1)c1ccc(Cl)cc1	-49.6	7.3	28.9*	55.9*	12.1	14.8
CSc1ncccc1C(=O)OCC(=O)c1ccc(Br)s1	12.6	1.6	2.0	-1.4	14.8	-2.2
NC(=O)Nc1ccc(Oc2c(F)c(F)c(F)c(F)c2F)cc1	4.5	7.9	29.3*	1.5	7.8	3.9
O=C(NC(n1ccc(=O)[nH]c1=O)C(Cl)(Cl)Cl)C12CC3CC(CC(C3)C1)C2 (centres undefined)	-13.5	5.8	8.1	27.2*	0.6	-4.1
CN(CC(=O)Nc1ccc(C#N)cc1)CC(=O)Nc1ccc(N2CCOCC2)cc1	28.5	5.0	6.6	6.4	-2.7	1.2
CC(=O)N(\C=C/C=C/C=C1\Sc2ccccc2C1=O)c1ccccc1	6.0	-77.8	29.7*	-43.1	27.6	-92.7
O=C(Cc1cccc(NC(=O)C2CCN(C(=O)C3CCCCC3)CC2)c1)Nc1cccc(C(=O)N2CCOCC2)c1	/	11.7	/	7.7	/	-1.2
CCOc1ccc(NS(=O)(=O)c2ccc3[nH]c(=O)c(=O)[nH]c3c2)cc1	10.8	/	19.3	/	4.4	/
CC1CCc2c(sc(NC(=O)c3ccc(Cn4cc([N+](=O)[O-])cn4)o3)c2C#N)C1 (centres undefined)	17.5	0.5	31.3*	15.0	22.8	12.5
CC(=O)Nc1ccc(NC(=O)C(C)OC(=O)CCCOc2ccc(Cl)c(C)c2)cc1 (centres undefined)	25.4	10.7	7.2	2.7	2.1	-6.1
Fc1ccc(CSc2ncnc3ccccc23)cc1	11.7	7.8	3.0	-4.2	0.9	1.4
O=C(C=C1SCCS1)/C=C/c1ccco1	-11.3	7.5	24.6*	3.6	3.6	8.1
Cc1noc(C)c1CSCC(=O)N(C)CC(=O)Nc1cccc(F)c1	1.5	-5.9	-2.6	4.5	31.5	3.3
Nc1ncc(N=Nc2cc(C(=O)O)ccc2Cl)s1	4.4	21.5	25.6*	7.9	10.6	22.0
O=c1[nH]c(SCc2ccc(Cl)cc2)nc2c1CCC2	7.5	8.6	25.7*	52.4*	11.7	7.7
CCn1c(CSc2n[nH]c(N)n2)nc2cc(C(=O)O)ccc21	16.7	36.4*	25.2*	38.1*	-4.4	52.0*
O=C1CC[C@@H](OCc2ccccc2)CCN1CC[C@H](Sc1ccccc1)c1ccccc1	-1.1	-1.8	31.8*	5.3	6.5	32.6*
CC(=O)C1=C(O)C(=O)N(C)C1c1ccccc1[N+](=O)[O-] (centres undefined)	2.5	8.5	-4.0	1.1	11.8	4.1
C#CCOCCOCCOCCNc1nc(N2CCN(C(=O)[C@H](CCCCN)n3cc(CCC(=O)O)nn3)CC2)nc(N2CCN(C(=O)[C@H](Cc3ccc(O)cc3)n3cc(CCO)nn3)CC2)n1	/	3.7	/	2.8	/	-4.1
O=S(=O)(Nc1ccc2cn[nH]c2c1)c1ccc(Cl)s1	-2.6	4.0	0.7	-0.8	-2.2	4.6
CCCCN(C)CCN1C(=O)C2C(C(=O)Nc3ccc(OC)cc3)C3C=CC2(O3)C1C(=O)NC1CCCCC1 (centres undefined)	26.7	3.9	-8.9	-1.7	-0.4	-7.3
O=C(NN=C1CCCC1)c1cc(Cl)cc(Cl)c1O	8.2	14.3	33.6*	0.2	3.6	7.0
SMILES	PREPL inhibitor	PAFAH1B3 inh	pPAFAH inh	PAFAH1B2 inh	Apaf-1 inh	PAFAH2 inh
Nc1ccc2nc3c(=O)n(C4CCCCC4)c(=O)[nH]c3nc2c1	5.4	8.9	25.9*	6.2	-19.3	20.2
O=S(=O)(Nc1ccc(O)c2ccccc12)c1cccs1	11.9	6.0	20.5	12.9	52.4*	9.9
COc1ccc(Br)cc1CNc1ccc2[nH]c(=O)[nH]c2c1	16.1	11.5	11.0	4.5	5.2	1.6
O=C1OC(c2cccs2)=N/C1=C\c1ccc(-c2cccc(Cl)c2)o1	20.9	-0.5	29.7*	1.6	11.4	5.3
COc1cccc(N2CCN(C(=O)CCNS(=O)(=O)c3ccc(F)c(F)c3)CC2)c1	37.1	2.3	28.5*	-1.1	22.7	5.3
CNC(=O)c1cc(S(=O)(=O)N2CC(C)OC(C)C2)ccc1N1CCCCC1 (centres undefined)	/	0.2	/	7.5	2.2	1.0
Cc1ccc(S(=O)(=O)Nc2ccc3oc(=O)sc3c2)c(C)c1	25.8	-0.9	15.7	28.0*	15.9	8.1
O=C(COC(=O)c1ccc2[nH]c3c(c2c1)CCCC3)Nc1ccc(Cl)cc1Cl	-1.9	3.9	5.5	-1.9	-1.1	25.3
Cc1ccc(NC(C)c2cc(Cl)ccc2O)cc1 (centres undefined)	0.2	2.4	0.5	27.8*	20.9	-4.5
CCCCCC1CC(/C(C)=N/NC(N)=O)OC1=O (centres undefined)	4.4	-0.3	-0.1	-0.5	3.1	8.5
COc1ccc(-c2ccc(/C=N/NC(=O)Cc3nnc(N)s3)o2)cc1Cl	16.0	/	24.0	/	-8.6	/
O=C(CCNC(=O)N1CC(=O)Nc2ccccc21)Nc1ccc(Br)cc1F	-38.2	4.2	3.4	4.4	1.8	-7.3
CCOc1ccc(NS(=O)(=O)c2ccc(C(=O)N(C)CC(=O)Nc3ccc(C)cc3)cc2)cc1	-7.8	2.1	33.3*	0.1	22.7	9.1
Cc1c(C(=O)NN)nn(-c2ccc(Cl)cc2)c(=O)c1C#N	41.1	2.9	5.0	2.2	19.8	4.8
CC(=O)c1ccccc1OCC(O)Cn1ccnc1 (centres undefined)	2.1	7.2	5.0	4.0	-0.3	-4.2
COc1ccc(C2CC(c3ccccc3)=NN2c2ccc(N)cc2)cc1 (centres undefined)	12.2	-1.9	25.8*	6.0	6.6	5.3
O=C(O)c1ccccc1/C=N/Nc1ccc(S(=O)(=O)N2CCCC2)cc1[N+](=O)[O-]	6.2	7.8	8.9	12.0	-7.2	-6.1
CC(C)(C)Cc1nnc(NS(=O)(=O)c2ccc(F)cc2)s1	-0.9	8.5	9.3	30.5*	6.0	3.8

Assay outcomes (PubChem BioAssay)
